Broadly, the inhibition is the share of the control response that was lost under treatment. Lower therefore signals a response near the control. Usually IC50 stands for the concentration at which inhibition is half-maximal. Read a high IC50 as weaker potency.

The source of these data is ChEMBL document CHEMBL1136623, “Cytotoxic activity of 6-alkynyl- and 6-alkenylpurines” (Bioorg Med Chem Lett, 2003).

Experiment [1] relates to K562. Nature of the experiment: Percent inhibition of [3H]-thymidine incorporation was determined in human chronic myelogenous leukemic K-562 cell line at 10 ug/mL after 48 hr. It is filed as functional. An outline of the steps:
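Single-concentration screen. K-562 cells in log growth seeded at 2×10^4 cells/mL in supplemented RPMI 1640 and exposed 48 h to purine at 10 µg/mL, final DMSO 0.05%. Followed by a 2 h [3H]-thymidine pulse (1 µCi/well), harvest onto fiberglass filters, and scintillation count. Reported as percent inhibition of incorporation.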
(Dividing cells build labelled thymidine or BrdU into new DNA.)

Experiment [2] deals with K562. Nature of the experiment: Inhibitory concentration required against human chronic myelogenous leukemic K-562 cell line after 48h, using [3H]thymidine incorporation assay. It is filed as functional, cell-based. An outline of the steps:
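Logarithmically growing K-562 cells seeded at 2×10^4 cells/mL in RPMI 1640 with supplements. Exposed 48 h to purines at 10 to 0.078 µg/mL, final DMSO 0.05% (vol/vol). Pulsed 2 h with 1 µCi/well [3H]-thymidine, harvested onto fiberglass filters, and cell-associated radioactivity counted. IC50 taken as the concentration inhibiting incorporation by 50%.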

The subject of experiment [3] is K562. Briefly: Inhibitory concentration required against human chronic myelogenous leukemic K-562 cell line after 5h, using [3H]thymidine incorporation assay. The experiment is classed as functional, cell-based. An outline of the steps: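 K-562 cells in log-phase growth seeded at 4×10^4 cells/mL in supplemented RPMI 1640. Purines at 10 to 0.078 µg/mL for 5 h, final DMSO 0.05% (vol/vol). Then a 2 h pulse of 1 µCi/well [3H]-thymidine, filter harvest, and counting of cell-bound radioactivity. IC50 is the concentration giving 50% inhibition of incorporation.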

In brackets after ≈: the same amount, converted by molar mass.

As for `C/C(=C\C=C\c1[nH]cnc2ncnc1-2)CO`, in experiment [1], the inhibition at 10 µg/mL was determined as 6%.

In experiment [1], `Nc1nc(/C=C/c2ccccc2)c2[nH]cnc2n1` gave an inhibition at 10 µg/mL of 2%.

`C(=C\c1ncnc2c1ncn2C1CCOCC1)/c1ccccc1`: the inhibition at 10 µg/mL in experiment [1] came out at 66%. The same measure, in the same setting: with `CC(C)=CC#Cc1[nH]cnc2ncnc1-2` the figure was 30%. In turn, `C=Cc1ncnc2ncn(Cc3ccccc3)c12` gave an inhibition at 10 µg/mL in experiment [1] of 100%. For the same compound, the IC50 in experiment [2] turned out to be 0.5 µg/mL (≈ 2.12 µM); in experiment [3], 1.4 µg/mL (≈ 5.93 µM). For `C(=C\c1ncnc2c1ncn2C1CCOCC1)/c1cccs1`, in experiment [1], testing at 10 µg/mL gave an inhibition of 65%. Same read-out and setting: with `C(=C\c1[nH]cnc2ncnc1-2)/c1ccsc1` the figure was 32%; with `COC(=O)/C(C)=C/C=C/c1[nH]cnc2ncnc1-2`, 20%; with `C(=C\c1ncnc2c1ncn2C1CCOCC1)/c1ccsc1`, 58%. Same read-out and setting: the figure for `C(=C\c1ncnc2c1ncn2C1CCOCC1)/c1ccco1` is 35%; for `COc1ccc(/C=C/c2[nH]cnc3ncnc2-3)cc1` it is 54%.

As for `Clc1nc2c(C#Cc3ccccc3)ncnc2n1C1CCOCC1`, the inhibition at 10 µg/mL in experiment [1] was 85%. Besides, the IC50 in experiment [2] is 6.1 µg/mL (≈ 18 µM); in experiment [3], 7 µg/mL (≈ 20.7 µM). As to `C(=C\c1[nH]cnc2ncnc1-2)/c1ccccc1`, the inhibition at 10 µg/mL in experiment [1] came to 28%. As for `C/C(=C\C=C\c1ncnc2c1ncn2C1CCOCC1)CO`, in experiment [1], testing at 10 µg/mL gave an inhibition of 27%. On the same count and under the same terms, with `C(=C\c1[nH]cnc2ncnc1-2)/c1ccco1` the figure was 24%. Still for that read-out and setting: with `COc1ccc(/C=C/c2ncnc3c2ncn3C2CCOCC2)cc1` the figure was 58%. In the case of `Clc1nc(C#Cc2ccccc2)c2ncn(Cc3ccccc3)c2n1`, in experiment [1], the inhibition at 10 µg/mL worked out at 100%. Further, the results for the IC50 in experiment [2] and in experiment [3] were 0.12 µg/mL (≈ 0.348 µM) and 0.8 µg/mL (≈ 2.32 µM), respectively.

For the compound `Clc1nc(/C=C/c2ccccc2)c2ncn(Cc3ccccc3)c2n1`, in experiment [1], the inhibition at 10 µg/mL came out at 99%. Further, the half-inhibitory concentration (IC50) in experiment [2] was found to be 2 µg/mL (≈ 5.77 µM); in experiment [3], 6 µg/mL (≈ 17.3 µM).

Turning to `C(=C\c1ncnc2c1ncn2Cc1ccccc1)/c1ccccc1`, in experiment [1], the inhibition at 10 µg/mL stood at 93%. `Nc1nc(/C=C/c2ccccc2)c2ncn(Cc3ccccc3)c2n1` yielded an inhibition at 10 µg/mL in experiment [1] of 91%. Moreover, the IC50 in experiment [2] turned out to be 1.2 µg/mL (≈ 3.67 µM); in experiment [3], 2 µg/mL (≈ 6.11 µM). `C(#Cc1nc(-c2ccccc2)nc2c1ncn2Cc1ccccc1)c1ccccc1` came in with an inhibition at 10 µg/mL in experiment [1] of 100%. Also, the half-maximal inhibitory concentration (IC50) is 1.4 µg/mL (≈ 3.62 µM) in experiment [2] and 2.4 µg/mL (≈ 6.21 µM) in experiment [3]. `C(=C\c1nc(-c2ccccc2)nc2c1ncn2Cc1ccccc1)/c1ccccc1`: the inhibition at 10 µg/mL in experiment [1] came to 34%. Turning to `C=Cc1ncnc2c1ncn2Cc1ccccc1`, at 10 µg/mL the inhibition in experiment [1] was 100%. The results for the IC50 in experiment [2] and in experiment [3] were 1.1 µg/mL (≈ 4.66 µM) and 2.2 µg/mL (≈ 9.31 µM), respectively. The matching figures for `C(#Cc1ncnc2c1ncn2Cc1ccccc1)c1ccccc1`: 98%, 1.3 µg/mL (≈ 4.19 µM) and 6 µg/mL (≈ 19.3 µM). The corresponding values for `COC(=O)/C(C)=C/C#Cc1[nH]cnc2ncnc1-2` are 100%, 1.6 µg/mL (≈ 6.61 µM) and 3.2 µg/mL (≈ 13.2 µM). With `C(=C\c1[nH]cnc2ncnc1-2)/c1cccs1`, in experiment [1], the inhibition at 10 µg/mL was 50%. For `C(#Cc1[nH]cnc2ncnc1-2)c1ccccc1`, the inhibition at 10 µg/mL in experiment [1] worked out at 100%. For the same compound, the IC50 in experiment [2] was 0.7 µg/mL (≈ 3.18 µM); in experiment [3], 5.9 µg/mL (≈ 26.8 µM). Compound `C/C(=C\C#Cc1[nH]cnc2ncnc1-2)CO` gave an inhibition at 10 µg/mL in experiment [1] of 17%. For `C(#Cc1ncnc2c1ncn2C1CCOCC1)c1ccccc1`, at 10 µg/mL the inhibition in experiment [1] was 100%. For the same compound, the half-maximal inhibitory concentration (IC50) in experiment [2] was 0.5 µg/mL (≈ 1.64 µM); in experiment [3] it was 3.2 µg/mL (≈ 10.5 µM). The corresponding values for `OC[C@H]1OC(n2cnc3c(C#Cc4ccccc4)ncnc32)[C@H](O)[C@@H]1O` (stereo partly drawn) are 100%, 0.1 µg/mL (≈ 0.284 µM) and 0.2 µg/mL (≈ 0.568 µM).

The compound `OC[C@H]1OC(n2cnc3c(/C=C/c4ccccc4)ncnc32)[C@H](O)[C@@H]1O` (stereo partly drawn) registered an inhibition at 10 µg/mL in experiment [1] of 79%. The IC50 worked out at 2 µg/mL (≈ 5.64 µM) in experiment [2] and 10 µg/mL (≈ 28.2 µM) in experiment [3]. The corresponding values for `Nc1nc(F)nc2c1ncn2[C@@H]1O[C@H](CO)[C@@H](O)[C@@H]1O` [FLUDARABINE] are 98%, 0.6 µg/mL (≈ 2.1 µM) and 0.6 µg/mL (≈ 2.1 µM).

In experiment [1], `Sc1ncnc2nc[nH]c12` [MERCAPTOPURINE ANHYDROUS] had an inhibition at 10 µg/mL of 80%. The IC50 is 0.6 µg/mL (≈ 3.94 µM) in experiment [2] and greater than 10 µg/mL in experiment [3].
